Source: ChEMBL document CHEMBL1126849, “Synthesis of A-ring fluorinated derivatives of (17 alpha,20E/Z)-[125I]iodovinylestradiols: effect on receptor binding and receptor-mediated target tissue uptake” (J Med Chem, 1993)

Key:
[1] = biological target: T1, Estrogen receptor (Mus musculus) (UniProt O08537+P19785); experiment: Relative binding affinity (RBA) for murine cytoplasmic estrogen receptor at 4C for 18 hr; type: protein assay
How it was run: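 Competitive binding on murine uterine cytoplasmic extract with 20 nM [3H]estradiol and competitor steroids at 2 nM–20 μM, incubated 18 h at 0–4 °C. RBA = 100 × ratio of […] concentration giving 50% competition for specific binding. Mean of three experiments with SD.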

Rattus norvegicus [2] = experiment: Biodistribution in thyroid of immature female rat after 1 hr administration of 3 micro Ci (111 kBq) in the absence of 60 microg estradiol; type: ADME, organism-based, Thyroid gland; details: in vivo
How it was run: (§1)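 Immature female Long Evans rats (21–24 days, 45–70 g), three to five per group, given 125I-labeled steroid (3 μCi, 111 kBq) by lateral tail vein without anesthesia. Vehicle: ethanol diluted in saline with 1% Tween-80, final ethanol 9%, 0.22 μm filtered. +E2 groups received 60 μg unlabeled estradiol co-injected. Killed under ether at set times; tissues KCl-washed, blotted, weighed, gamma counted; %ID/g, mean with SE.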

Rattus norvegicus [3] = experiment: Biodistribution in muscle of immature female rat after 5 hour administration of 3 micro Ci (111 kBq) in the absence of 60 microg estradiol; type: ADME, organism-based, Muscle tissue; details: in vivo; how it was run: as §1
Rattus norvegicus [4] = experiment: Biodistribution in liver of immature female rat after 1 hr administration of 3 micro Ci (111 kBq) in the presence of (+E2); type: ADME, organism-based; details: in vivo
How it was run: (§2)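 Immature female Long Evans rats (21–24 days, 45–70 g), unanesthetized in retention cages, given 3 µCi (111 kBq) 125I-labeled steroid i.v. via lateral tail vein. Vehicle was ethanol diluted in saline containing 1% Tween-80, giving 9% ethanol final. The blocking group received 60 µg unlabeled estradiol co-injected. Rats were killed under ether by axillary bleeding, and tissues were KCl-washed and gamma-counted. Data are %ID/g, mean ± SE, n=3–5.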

Rattus norvegicus [5] = experiment: Biodistribution in fat of immature female rat after 3 hour administration of 3 micro Ci (111 kBq) in the absence of 60 microg estradiol; type: ADME, organism-based, Adipose tissue; details: in vivo; how it was run: as §2
Rattus norvegicus [6] = experiment: Biodistribution in spleen of immature female rat after 1 hr administration of 3 micro Ci (111 kBq) in the presence of (+E2); type: ADME, organism-based; details: in vivo; how it was run: as §1
Rattus norvegicus [7] = experiment: Biodistribution in uterus of immature female rat after 1 hr administration of 3 micro Ci (111 kBq) in the presence of (+E2); type: ADME, organism-based; details: in vivo
How it was run: (§3)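 Immature female Long Evans rats (21–24 days, 45–70 g), 3–5 per group, unanesthetized in retention cages, given 3 μCi (111 kBq) 125I-labeled steroid by lateral tail vein. Vehicle: ethanol diluted with saline containing 1% Tween-80, final ethanol 9%. +E2 group co-injected 60 μg unlabeled estradiol (1 h only). Killed under ether; tissues KCl-washed, weighed, gamma-counted. Output: %ID/g (mean, SE) and uterus to blood or nontarget (muscle, spleen, lungs) ratios.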

Rattus norvegicus [8] = experiment: Biodistribution in muscle of immature female rat after 12 hour administration of 3 micro Ci (111 kBq) in the absence of 60 microg estradiol; type: ADME, organism-based, Muscle tissue; details: in vivo; how it was run: as §1
Rattus norvegicus [9] = experiment: Biodistribution in uterus / blood of immature female rat after 3 hour administration of 3 micro Ci (111 kBq) in the absence of 60 microg estradiol; type: ADME, organism-based; details: in vivo
How it was run: (§4)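 Same in vivo procedure: immature female Long Evans rats (21–24 days), three to five per group, 3 μCi (111 kBq) tracer i.v. via tail vein in 9% ethanol/saline/1% Tween-80, ± 60 μg estradiol co-injected at 1 h. Uterus %ID/g (gamma counting) divided by blood, or by nontarget organ (muscle, spleen, lungs), %ID/g to give ratios.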

Rattus norvegicus [10] = experiment: Biodistribution in uterus / blood of immature female rat after 12 hour administration of 3 micro Ci (111 kBq) in the absence of 60 microg estradiol; type: ADME, organism-based; details: in vivo; how it was run: as §4
Rattus norvegicus [11] = experiment: Biodistribution in muscle of immature female rat after 1 hr administration of 3 micro Ci (111 kBq) in the presence of (+E2); type: ADME, organism-based, Muscle tissue; details: in vivo; how it was run: as §1
Rattus norvegicus [12] = experiment: Biodistribution in uterus of immature female rat after 3 hour administration of 3 micro Ci (111 kBq) in the absence of 60 microg estradiol; type: ADME, organism-based; details: in vivo; how it was run: as §3
Rattus norvegicus [13] = experiment: Biodistribution in fat of immature female rat after 12 hour administration of 3 micro Ci (111 kBq) in the absence of 60 microg estradiol; type: ADME, organism-based, Adipose tissue; details: in vivo; how it was run: as §2
Rattus norvegicus [14] = experiment: Biodistribution in uterus of immature female rat after 5 hour administration of 3 micro Ci (111 kBq) in the absence of 60 microg estradiol; type: ADME, organism-based; details: in vivo; how it was run: as §3
[15] = biological target: T1, Estrogen receptor (Mus musculus); experiment: Relative binding affinity (RBA) for murine cytoplasmic estrogen receptor at 4C for 2 hr; type: protein assay
How it was run: (§5)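 Murine uterine cytoplasmic extract incubated 2 h at 4 °C or at 25 °C with 20 nM [3H]estradiol and competitors at 2 nM–20 μM. RBA is taken as 100 × the ratio of competitor to unlabeled estradiol concentration needed for 50% competition of specific [3H]estradiol binding.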

Rattus norvegicus [16] = experiment: Biodistribution in lungs of immature female rat after 1 hr administration of 3 micro Ci (111 kBq) in the absence of 60 microg estradiol; type: ADME, organism-based, Lung; details: in vivo; how it was run: as §2
[17] = biological target: T1, Estrogen receptor (Mus musculus); experiment: Relative binding affinity (RBA) for murine cytoplasmic estrogen receptor at 25 degree C for 2 hr; type: protein assay; how it was run: as §5
Rattus norvegicus [18] = experiment: Biodistribution in kidney of immature female rat after 1 hr administration of 3 micro Ci (111 kBq) in the absence of 60 microg estradiol; type: ADME, organism-based; details: in vivo; how it was run: as §2
Rattus norvegicus [19] = experiment: Biodistribution in liver of immature female rat after 12 hour administration of 3 micro Ci (111 kBq) in the absence of 60 microg estradiol; type: ADME, organism-based; details: in vivo; how it was run: as §2
Rattus norvegicus [20] = experiment: Biodistribution in blood of immature female rat after 5 hour administration of 3 micro Ci (111 kBq) in the absence of 60 microg estradiol; type: ADME, organism-based; details: in vivo; how it was run: as §2
Rattus norvegicus [21] = experiment: Biodistribution in fat of immature female rat after 5 hour administration of 3 micro Ci (111 kBq) in the absence of 60 microg estradiol; type: ADME, organism-based, Adipose tissue; details: in vivo; how it was run: as §2
Rattus norvegicus [22] = experiment: Biodistribution in liver of immature female rat after 3 hour administration of 3 micro Ci (111 kBq) in the absence of 60 microg estradiol; type: ADME, organism-based; details: in vivo; how it was run: as §2
Rattus norvegicus [23] = experiment: Biodistribution in muscle of immature female rat after 3 hour administration of 3 micro Ci (111 kBq) in the absence of 60 microg estradiol; type: ADME, organism-based, Muscle tissue; details: in vivo; how it was run: as §1
Rattus norvegicus [24] = experiment: Biodistribution in uterus / blood of immature female rat after 1 hr administration of 3 micro Ci (111 kBq) in the presence of (+E2); type: ADME, organism-based; details: in vivo; how it was run: as §4
Rattus norvegicus [25] = experiment: Biodistribution in liver of immature female rat after 1 hr administration of 3 micro Ci (111 kBq) in the absence of 60 microg estradiol; type: ADME, organism-based; details: in vivo; how it was run: as §2
Rattus norvegicus [26] = experiment: Biodistribution in uterus / spleen, muscle, lungs of immature female rat after 5 hour administration of 3 micro Ci (111 kBq) in the absence of 60 microg estradiol; type: ADME, organism-based; details: in vivo; how it was run: as §3
Rattus norvegicus [27] = experiment: Biodistribution in lungs of immature female rat after 5 hour administration of 3 micro Ci (111 kBq) in the absence of 60 microg estradiol; type: ADME, organism-based, Lung; details: in vivo; how it was run: as §1
Rattus norvegicus [28] = experiment: Biodistribution in kidney of immature female rat after 5 hour administration of 3 micro Ci (111 kBq) in the absence of 60 microg estradiol; type: ADME, organism-based; details: in vivo; how it was run: as §2
Rattus norvegicus [29] = experiment: Biodistribution in uterus / spleen, muscle, lungs of immature female rat after 3 hour administration of 3 micro Ci (111 kBq) in the absence of 60 microg estradiol; type: ADME, organism-based; details: in vivo; how it was run: as §3

T1 sequence (O08537 whole entry, looked up): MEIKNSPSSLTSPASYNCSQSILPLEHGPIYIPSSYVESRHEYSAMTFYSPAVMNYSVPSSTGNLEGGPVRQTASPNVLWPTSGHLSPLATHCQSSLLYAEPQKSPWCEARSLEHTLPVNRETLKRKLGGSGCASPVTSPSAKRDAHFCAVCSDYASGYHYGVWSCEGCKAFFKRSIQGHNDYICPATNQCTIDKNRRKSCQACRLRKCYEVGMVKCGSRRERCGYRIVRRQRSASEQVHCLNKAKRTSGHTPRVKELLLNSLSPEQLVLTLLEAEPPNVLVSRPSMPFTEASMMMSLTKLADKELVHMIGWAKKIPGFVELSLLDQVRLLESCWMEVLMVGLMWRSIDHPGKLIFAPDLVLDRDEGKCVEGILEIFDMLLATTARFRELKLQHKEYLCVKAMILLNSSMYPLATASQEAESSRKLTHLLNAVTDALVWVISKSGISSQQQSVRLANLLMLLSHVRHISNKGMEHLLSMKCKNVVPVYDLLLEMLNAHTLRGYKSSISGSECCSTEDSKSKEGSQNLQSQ
T1 sequence (P19785 whole entry, looked up): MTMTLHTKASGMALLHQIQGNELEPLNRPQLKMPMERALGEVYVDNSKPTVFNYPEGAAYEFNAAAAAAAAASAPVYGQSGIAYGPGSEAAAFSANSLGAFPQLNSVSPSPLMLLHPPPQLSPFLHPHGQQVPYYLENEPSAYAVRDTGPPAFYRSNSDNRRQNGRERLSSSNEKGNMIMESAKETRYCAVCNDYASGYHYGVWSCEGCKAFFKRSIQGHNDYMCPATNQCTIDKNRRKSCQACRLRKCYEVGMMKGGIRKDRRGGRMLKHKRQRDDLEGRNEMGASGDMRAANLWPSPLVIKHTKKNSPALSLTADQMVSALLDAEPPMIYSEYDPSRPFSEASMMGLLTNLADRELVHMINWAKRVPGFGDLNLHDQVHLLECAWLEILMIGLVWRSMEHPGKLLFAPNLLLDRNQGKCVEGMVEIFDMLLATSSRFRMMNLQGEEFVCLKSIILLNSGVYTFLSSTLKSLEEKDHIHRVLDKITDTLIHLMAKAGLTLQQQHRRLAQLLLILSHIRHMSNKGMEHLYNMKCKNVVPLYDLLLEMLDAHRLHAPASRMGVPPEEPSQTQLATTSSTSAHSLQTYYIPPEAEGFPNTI

Compound	ID/g (Rattus norvegicus [2]) [%]	ID/g (Rattus norvegicus [3]) [%]	ID/g (Rattus norvegicus [4]) [%]	ID/g (Rattus norvegicus [5]) [%]	ID/g (Rattus norvegicus [6]) [%]	ID/g (Rattus norvegicus [7]) [%]	ID/g (Rattus norvegicus [8]) [%]	uterus to blood %ID/g ratio (unitless) (Rattus norvegicus [9]) [%]	ID/g (Rattus norvegicus [11]) [%]	ID/g (Rattus norvegicus [12]) [%]	ID/g (Rattus norvegicus [13]) [%]	ID/g (Rattus norvegicus [14]) [%]	ID/g (Rattus norvegicus [16]) [%]	ID/g (Rattus norvegicus [18]) [%]	ID/g (Rattus norvegicus [19]) [%]	ID/g (Rattus norvegicus [20]) [%]	ID/g (Rattus norvegicus [21]) [%]	ID/g (Rattus norvegicus [23]) [%]	uterus/blood %ID/g ratio (Rattus norvegicus [24]) [%]	ID/g (Rattus norvegicus [25]) [%]	also measured
C[C@]12CC[C@@H]3c4cc(F)c(O)cc4CC[C@H]3[C@@H]1CC[C@@]2(O)/C=C\I	39	0.14	2.58	2.21	1	0.68	0.05	12.98	2.16	5.44	0.19	3.67	0.81	0.88	0.81	0.3	1.13	0.28	1.2	2.25	RBA [1]: 53.7; Uterus-to-blood radioactivity ratio (dimensionless) (Rattus norvegicus [10]): 15.69%; RBA [15]: 40.1; RBA [17]: 99; ID/g (Rattus norvegicus [22]): 1.76%; uterus to nontarget tissue ratio (Rattus norvegicus [26]): 18.05%; ID/g (Rattus norvegicus [27]): 0.24%; ID/g (Rattus norvegicus [28]): 0.3%; Uterus to nontarget tissue (spleen, muscle, lungs) uptake ratio (Rattus norvegicus [29]): 17.64%
C[C@@H]1Cc2cc(O)c(F)cc2[C@H]2CC[C@@]3(C)[C@@H](CC[C@@]3(O)/C=C/I)[C@H]12	78	0.21	2.28	1.36	0.45	0.39	0.17	4.11	0.31	0.85	0.92	0.63	0.54	0.63	1	0.17	1.28	0.15	1.34	2.29	Uterus-to-blood radioactivity ratio (dimensionless) (Rattus norvegicus [10]): 2.99%; ID/g (Rattus norvegicus [22]): 1.53%; uterus to nontarget tissue ratio (Rattus norvegicus [26]): 3.61%; ID/g (Rattus norvegicus [27]): 0.22%; ID/g (Rattus norvegicus [28]): 0.26%; Uterus to nontarget tissue (spleen, muscle, lungs) uptake ratio (Rattus norvegicus [29]): 3%
C[C@]12CC[C@@H]3c4cc(F)c(O)cc4CC[C@H]3[C@@H]1CC[C@@]2(O)/C=C/I	27	0.28	3.86	3.17	0.56	0.52	0.03	1.4	0.54	0.53	0.41	0.34	1	0.87	1.58	0.29	2.39	0.37	1.09	3.95	RBA [1]: 6.2; RBA [15]: 30.4; RBA [17]: 5.3; ID/g (Rattus norvegicus [27]): 0.54%; ID/g (Rattus norvegicus [28]): 0.25%
